Data from ChEMBL document CHEMBL1933057, “Pyrrole alkanoic acid derivatives as nuisance inhibitors of microsomal prostaglandin E2 synthase-1” (Eur J Med Chem, 2012).
Activity calls are given as the source filed them. No cut-off for these calls is given here.

Tests used:
[1] = molecular target: T1, Prostaglandin E synthase (Homo sapiens) (UniProt O14684); assay: Inhibition of mPGES-1 in human A549 cell microsomes assessed as conversion of PGH2 into PGE2 at 3.3 uM at 0 degC after 5 mins by HPLC-UV analysis; settings: Microsome
T1 sequence (whole entry): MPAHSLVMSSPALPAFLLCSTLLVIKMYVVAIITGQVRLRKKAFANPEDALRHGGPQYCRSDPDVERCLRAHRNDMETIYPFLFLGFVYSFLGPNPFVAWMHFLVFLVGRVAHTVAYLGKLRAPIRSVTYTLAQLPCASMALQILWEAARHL
Outline: (§1)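 Enzyme source was microsomes from A549 cells. Compound was incubated with PGH2 substrate for 5 min at 0 °C. PGE2 formation was monitored by online solid phase extraction HPLC with UV detection. Values are means of at least two independent determinations.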

[2] = molecular target: T1, Prostaglandin E synthase (Homo sapiens); assay: Inhibition of human recombinant mPGES-1 in assessed as conversion of PGH2 into PGE2 at 1 uM at 20 degC after 5 mins by HPLC-UV analysis
Outline: (§2)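 Commercial microsomal human recombinant mPGES-1, diluted about 1:200 in phosphate buffer (50 mM sodium phosphate, 100 mM NaCl, 20% glycerol, pH 7.2). Compound in DMSO added to Tris buffer (50 mM, pH 7.2) with freshly dissolved 2.5 mM reduced glutathione, 5 min, then enzyme, 5 min preincubation at room temperature. PGH2 started reaction, 5 min at room temperature. PGE2 measured by online SPE-HPLC-UV at 195 nm. Reference incubations without enzyme gave non-enzymatic PGE2.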

[3] = molecular target: T1, Prostaglandin E synthase (Homo sapiens); assay: Inhibition of human recombinant mPGES-1 in assessed as conversion of PGH2 into PGE2 at 10 uM at 20 degC after 5 mins by HPLC-UV analysis in presence of 0.1% Triton X-100
Outline: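 Human recombinant mPGES-1 microsomes in Tris buffer (50 mM, pH 7.2) containing 2.5 mM glutathione, with 0.1% Triton X-100 added. Compound in DMSO, 5 min preincubation with enzyme at room temperature, then PGH2 substrate, 5 min reaction at 20 °C. PGE2 formed was quantified by online solid phase extraction HPLC with UV detection.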

Prostaglandin E synthase [4] = molecular target: T2, Prostaglandin E synthase (Homo sapiens, UniProt O14684); assay: Inhibition of human recombinant mPGES-1 in assessed as conversion of PGH2 into PGE2 at 20 degC after 5 mins by HPLC-UV analysis
T2 sequence (O14684 whole entry): T1 sequence (whole entry)
Outline: as §2, with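 “temperature.” for “temperature. PGE2 measured by online SPE-HPLC-UV at 195 nm. Reference incubations without enzyme gave non-enzymatic PGE2.”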

Prostaglandin E synthase [5] = molecular target: T2, Prostaglandin E synthase; assay: Inhibition of mPGES-1
Outline: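 PGH2 was the substrate, and reactions ran for 5 min. One version used microsomes from A549 cells at 0 °C. The other used commercial microsomes containing human recombinant mPGES-1, at 20 °C or room temperature, in 50 mM Tris pH 7.2 with 2.5 mM GSH. PGE2 formed was measured by online solid-phase extraction HPLC with UV detection.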

Prostaglandin E synthase [6] = molecular target: T2, Prostaglandin E synthase; assay: Inhibition of mPGES-1 in human A549 cell microsomes assessed as conversion of PGH2 into PGE2 at 0 degC after 5 mins by HPLC-UV analysis; set-up: species or system Microsome; outline: as §1

inhibition [1]	inhibition [2]	Structure (SMILES)	other results
inactive	inactive	Cc1c(C(=O)c2ccc(-c3ccccc3)cc2)c(C)n(C)c1CCC(=O)O	
inactive	inactive	Cc1c(C(=O)c2cccc3ccccc23)c(C)n(C)c1CCC(=O)O	
	99%	CCCCCCCCCCCC(=O)c1c(C)c(C(=O)O)n(-c2ccccc2)c1C	
inactive	97%	CCCCCCCCCCCCCCCCCC(=O)c1c(C)c(CCC(=O)O)n(C)c1C	
	27%	CCCCCCCCCCCC(=O)c1c(C)c(CCC(=O)O)n(Cc2ccc(C(=O)O)cc2)c1C	
inactive	inactive	Cc1c(C(=O)c2ccc3ccccc3c2)c(C)n(C)c1CCC(=O)O	
	62%	CCCCCCCCCCCC(=O)c1c(C)[nH]c(C(=O)O)c1C	
		CC(C)c1ccc2c(c1)c(SC(C)(C)C)c(CC(C)(C)C(=O)O)n2Cc1ccc(Cl)cc1	inhibition [3]: 75%
	59%	CCCCCCCCCCCC(=O)c1c(C)c(C(=O)O)n(C)c1C	
55%	inactive	CCCCCCCC(=O)c1c(C)c(CCC(=O)O)n(C)c1C	
	inactive	CCCCCCCCCCCC(=O)c1cc(CC(=O)O)n(C)c1	
	53%	CCCCCCCCCCCC(=O)c1c(C)c(CCC(=O)O)n(Cc2ccc(O)cc2)c1C	
	37%	CCCCCCCCCCCCc1c(C)c(C(=O)O)n(C)c1C	
67%	inactive	CCCCCCCOc1cccc(C(=O)c2c(C)c(CCC(=O)O)n(C)c2C)c1	
63%	91%	CCCCCCCCCCCCCC(=O)c1c(C)c(CCC(=O)O)n(C)c1C	
	72%	CCCCCCCCCCCC(=O)c1c(C)c(CCC(=O)O)n(Cc2ccc(OC)cc2)c1C	
inactive	inactive	CCCC(=O)c1c(C)c(CCC(=O)O)n(C)c1C	
	35%	CCCCCCCCCCCC(=O)c1c(C)c(CCC(=O)NN)n(C)c1C	
	23%	CCCCCCCCCCCC(=O)c1c(C)c(CC(=O)O)n(-c2ccccc2)c1C	
	65%	CCCCCCCCCCCC(=O)c1c(C)c(CCC(=O)O)n(-c2ccccc2)c1C	
62%	inactive	CCCCCCCCCC(=O)c1c(C)c(CCC(=O)O)n(C)c1C	
	17%	CCCCCCCCCCCC(=O)c1c(C)[nH]c(CC(=O)O)c1C	
	52%	CCCCCCCCCCCC(=O)c1c(C)c(CCC(=O)NS(C)(=O)=O)n(C)c1C	IC50 (Prostaglandin E synthase [4]): 600 nM; inhibition [3]: inactive
35%	97%	CCCCCCCCCCCCCCCC(=O)c1c(C)c(CCC(=O)O)n(C)c1C	
	77%	CCCCCCCCCCCC(=O)c1c(C)c(CCC(=O)NS(=O)(=O)c2ccccc2)n(C)c1C	

inhibition [1]	inhibition [2]	Structure (SMILES)	other results
	inactive	CCCCCCCCCCCC(=O)c1cc(CCC(=O)O)n(C)c1	
	64%	CCCCCCCCCCCC(=O)c1c(-c2ccccc2)c(CCC(=O)O)n(Cc2ccccc2)c1C	
	52%	CCCCCCCCCCCC(=O)c1c(C)c(CCC(=O)O)n(Cc2ccc(C)cc2)c1C	
	78%	CCCCCCCCCCCC(=O)c1c(C)c(CCC(=O)O)n(Cc2ccc(Cl)cc2)c1C	
	70%	CCCCCCCCCCCC(=O)c1c(C)c(CCCC(=O)O)n(C)c1C	
	38%	CCCCCCCCCCCC(=O)c1c(C)[nH]c(CCC(=O)O)c1C	
	62%	CCCCCCCCCCCC(=O)c1c(C)c(CCC(=O)O)n(Cc2ccccc2)c1C	
23%	inactive	CCCCCCCCOc1ccccc1C(=O)c1c(C)c(CCC(=O)O)n(C)c1C	
	inactive	CCCCCCCCCCCC(=O)c1cc(C(=O)O)n(C)c1	
		CS(=O)(=O)Nc1ccc([N+](=O)[O-])cc1OC1CCCCC1 [NS-398]	IC50 (Prostaglandin E synthase [5]): 10 µM
64%	32%	CCCCCCOc1ccc(C(=O)c2c(C)c(CCC(=O)O)n(C)c2C)cc1	
inactive	inactive	Cc1c(C(=O)CCc2ccccc2)c(C)n(C)c1CCC(=O)O	
	39%	CCCCCCCCCCCC(=O)c1c(C)c(CCC(N)=O)n(C)c1C	
inactive	inactive	CCCCCCC(=O)c1c(C)c(CCC(=O)O)n(C)c1C	
inactive	inactive	Cc1c(C(=O)c2ccccc2)c(C)n(C)c1CCC(=O)O	
	35%	CCCCCCCCCCCC(=O)c1c(C)c(CC(=O)O)n(Cc2ccccc2)c1C	
	22%	CCCCCCCCCCCC(=O)c1c(C)c(CC(=O)O)n(C)c1C	
74%	54%	CCCCCCCCCCCC(=O)c1c(C)c(CCC(=O)O)n(C)c1C	IC50 (Prostaglandin E synthase [6]): 800 nM; IC50 (Prostaglandin E synthase [4]): 670 nM; inhibition [3]: inactive; IC50 (Prostaglandin E synthase [5]): 0.8 µM
		CCCCCCC(Sc1nc(Cl)cc(NCc2ccc(-c3ccccc3)cc2)n1)C(=O)O (stereo not drawn)	inhibition [3]: inactive
	inactive	Cc1c(C(=O)Cc2ccc(-c3ccccc3)cc2)c(C)n(C)c1CCC(=O)O	
	65%	CCCCCCCCCCCC(=O)c1c(C)c(C(=O)O)n(Cc2ccccc2)c1C	
	22%	CCCCCCCCCCCC(=O)c1c(C)c(CCC#N)n(C)c1C	
	28%	CCCCCCCCCCCC(=O)c1c(C)c(CCC(=O)O)n(Cc2ccc(C(N)=O)cc2)c1C	
	90%	CCCCCCCCCCCC(=O)c1c(-c2ccccc2)c(CCC(=O)O)n(C)c1C	IC50 (Prostaglandin E synthase [4]): 140 nM; inhibition [3]: inactive
